In ChEMBL document CHEMBL1141158, “New 5-hydroxytryptamine(1A) receptor ligands containing a norbornene nucleus: synthesis and in vitro pharmacological evaluation” (J Med Chem, 2005) one finds Ki data, which are given here for six compounds.

Each structure is given as a SMILES string.

The target in assay [1] is T1, Adrenergic receptor alpha-1 (Rattus norvegicus, UniProt P15823+P23944+P43140).
T1 sequence (P15823 whole entry): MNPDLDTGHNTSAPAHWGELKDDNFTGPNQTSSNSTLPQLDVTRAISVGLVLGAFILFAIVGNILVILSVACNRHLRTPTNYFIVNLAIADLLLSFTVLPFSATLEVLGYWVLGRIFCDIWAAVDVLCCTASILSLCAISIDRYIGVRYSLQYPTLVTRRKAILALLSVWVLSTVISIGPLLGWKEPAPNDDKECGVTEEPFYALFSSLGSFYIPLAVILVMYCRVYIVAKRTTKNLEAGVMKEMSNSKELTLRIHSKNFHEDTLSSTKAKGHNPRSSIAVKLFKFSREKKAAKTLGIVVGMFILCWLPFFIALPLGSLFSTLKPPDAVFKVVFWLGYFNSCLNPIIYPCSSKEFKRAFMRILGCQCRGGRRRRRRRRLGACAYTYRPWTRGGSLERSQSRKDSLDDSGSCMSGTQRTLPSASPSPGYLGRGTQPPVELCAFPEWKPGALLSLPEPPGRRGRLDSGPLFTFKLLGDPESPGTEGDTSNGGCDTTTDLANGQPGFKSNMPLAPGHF
T1 sequence (P23944 whole entry): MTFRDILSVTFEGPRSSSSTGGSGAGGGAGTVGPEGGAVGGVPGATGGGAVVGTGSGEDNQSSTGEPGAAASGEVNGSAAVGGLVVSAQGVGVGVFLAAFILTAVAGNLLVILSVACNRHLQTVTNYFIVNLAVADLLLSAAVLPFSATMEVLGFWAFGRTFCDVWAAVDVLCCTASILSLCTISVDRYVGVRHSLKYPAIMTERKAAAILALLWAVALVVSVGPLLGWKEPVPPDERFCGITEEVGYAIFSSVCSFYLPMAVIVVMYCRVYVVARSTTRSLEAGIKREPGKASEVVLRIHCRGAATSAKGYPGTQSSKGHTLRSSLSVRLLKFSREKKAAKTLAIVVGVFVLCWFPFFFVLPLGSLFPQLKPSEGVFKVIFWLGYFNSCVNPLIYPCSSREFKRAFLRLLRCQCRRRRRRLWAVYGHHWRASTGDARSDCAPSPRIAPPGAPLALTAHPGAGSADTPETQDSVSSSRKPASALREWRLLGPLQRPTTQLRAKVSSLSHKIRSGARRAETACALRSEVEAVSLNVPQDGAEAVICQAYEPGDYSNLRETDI
T1 sequence (P43140 whole entry): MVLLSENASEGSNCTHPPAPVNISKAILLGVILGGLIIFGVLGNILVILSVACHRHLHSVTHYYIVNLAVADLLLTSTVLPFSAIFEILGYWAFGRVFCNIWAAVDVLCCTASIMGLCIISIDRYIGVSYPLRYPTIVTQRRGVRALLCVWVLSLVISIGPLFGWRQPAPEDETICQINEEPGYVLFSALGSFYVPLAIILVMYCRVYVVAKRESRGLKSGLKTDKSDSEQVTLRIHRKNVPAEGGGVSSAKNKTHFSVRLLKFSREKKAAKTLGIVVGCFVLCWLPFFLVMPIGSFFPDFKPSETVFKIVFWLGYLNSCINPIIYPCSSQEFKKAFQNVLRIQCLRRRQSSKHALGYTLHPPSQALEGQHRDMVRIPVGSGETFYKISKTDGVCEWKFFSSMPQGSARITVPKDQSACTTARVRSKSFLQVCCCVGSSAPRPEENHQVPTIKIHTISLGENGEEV
Nature of the assay: Inhibition of [3H]prazosin bindign to Adrenergic alpha 1 receptor from rat brain cortex. In outline: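 Cortical membranes in 50 mM Tris-HCl pH 7.4, 10 mg fresh tissue per tube, with [3H]prazosin 0.4 nM final; 30 min at 25 °C, then vacuum filtration on GF/B and scintillation counting. 10 μM phentolamine defined nonspecific binding. Six test concentrations in triplicate; IC50 from competition curves, Ki by Cheng–Prusoff using Scatchard KD.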

In a further assay the target is D(1A) dopamine receptor (Rattus norvegicus, UniProt P18901). Nature of the assay: Inhibition of [3H]SCH-23,390 binding to Dopamine D1 receptor from rat striatum. In a few lines:
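Rat striatal membranes washed twice by 50 000g spins, resuspended in Tris-HCl pH 7.1 with NaCl, KCl, CaCl2, MgCl2, ascorbic acid, 10 μM pargyline; 3 mg fresh tissue per tube. [3H]SCH-23390 at 0.4 nM final, 15 min at 37 °C, GF/B filtration, scintillation counting. Nonspecific with 0.1 μM piflutixol. Six concentrations in triplicate; IC50 converted to Ki by Cheng–Prusoff.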

The target in another assay is D(2) dopamine receptor (Rattus norvegicus, UniProt P61169). Nature of the assay: Inhibition of [3H]spiperone binding to Dopamine D2 receptor from rat striatum. In a few lines: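 Rat striatal membranes washed twice at 50 000g, resuspended in Tris-HCl pH 7.1 with NaCl, KCl, CaCl2, MgCl2, ascorbic acid, 10 μM pargyline; 3 mg fresh tissue per tube. [3H]spiperone 0.4 nM final, 15 min at 37 °C, GF/B filtration, scintillation counting. Nonspecific defined with 1 μM (+)-butaclamol. Six concentrations, triplicate; Ki via Cheng–Prusoff.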

Assay [2] deals with 5-hydroxytryptamine receptor 2A (Rattus norvegicus, UniProt P14842). Nature of the assay: Inhibition of 0.4 nM [3H]ketanserin binding to Serotonin 5-HT2A receptor from rat brain cortex.
Assay [3] has as its target T2, 5-hydroxytryptamine receptor 2C (Rattus norvegicus, UniProt P08909).
T2 sequence (P08909 whole entry): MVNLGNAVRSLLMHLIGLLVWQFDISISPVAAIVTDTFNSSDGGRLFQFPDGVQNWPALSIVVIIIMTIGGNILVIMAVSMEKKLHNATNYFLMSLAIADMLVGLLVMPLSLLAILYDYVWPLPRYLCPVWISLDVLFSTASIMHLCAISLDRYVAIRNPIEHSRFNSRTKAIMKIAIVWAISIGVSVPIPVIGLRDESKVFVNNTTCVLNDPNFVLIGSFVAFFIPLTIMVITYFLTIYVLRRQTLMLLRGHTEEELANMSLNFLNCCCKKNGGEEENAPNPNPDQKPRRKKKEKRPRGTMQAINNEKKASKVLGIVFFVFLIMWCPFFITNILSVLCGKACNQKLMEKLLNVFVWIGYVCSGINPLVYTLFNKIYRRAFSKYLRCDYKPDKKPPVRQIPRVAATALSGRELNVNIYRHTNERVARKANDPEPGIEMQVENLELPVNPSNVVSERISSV
Nature of the assay: Inhibition of 1 nM [3H]mesulergine binding to Serotonin 5-HT2C receptor from rat brain cortex.

Chain of 5-hydroxytryptamine receptor 2A (P14842 whole entry): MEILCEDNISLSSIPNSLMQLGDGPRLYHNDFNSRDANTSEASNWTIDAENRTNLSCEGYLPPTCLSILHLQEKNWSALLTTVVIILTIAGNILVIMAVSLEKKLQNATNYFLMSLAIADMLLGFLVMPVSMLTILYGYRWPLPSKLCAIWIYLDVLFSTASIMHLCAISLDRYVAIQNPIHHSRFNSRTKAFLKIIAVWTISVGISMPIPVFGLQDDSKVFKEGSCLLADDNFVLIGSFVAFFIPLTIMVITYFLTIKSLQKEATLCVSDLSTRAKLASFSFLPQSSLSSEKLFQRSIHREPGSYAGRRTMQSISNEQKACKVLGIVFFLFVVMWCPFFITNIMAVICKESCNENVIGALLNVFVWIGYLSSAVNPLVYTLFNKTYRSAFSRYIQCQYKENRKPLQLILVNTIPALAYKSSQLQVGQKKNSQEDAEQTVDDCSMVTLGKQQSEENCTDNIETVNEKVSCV
Chain of D(1A) dopamine receptor (P18901 whole entry): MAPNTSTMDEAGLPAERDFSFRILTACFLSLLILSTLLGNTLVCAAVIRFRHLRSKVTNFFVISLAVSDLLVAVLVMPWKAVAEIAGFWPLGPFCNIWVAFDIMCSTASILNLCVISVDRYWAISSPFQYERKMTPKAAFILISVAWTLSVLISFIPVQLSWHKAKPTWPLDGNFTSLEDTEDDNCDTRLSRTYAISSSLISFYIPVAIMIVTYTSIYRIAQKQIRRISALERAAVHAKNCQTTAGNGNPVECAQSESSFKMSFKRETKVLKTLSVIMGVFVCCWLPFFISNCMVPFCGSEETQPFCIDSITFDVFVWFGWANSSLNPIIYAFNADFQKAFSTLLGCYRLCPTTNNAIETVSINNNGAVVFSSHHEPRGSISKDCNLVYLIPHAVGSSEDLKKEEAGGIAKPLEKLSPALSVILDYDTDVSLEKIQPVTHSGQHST
Chain of D(2) dopamine receptor (P61169 whole entry): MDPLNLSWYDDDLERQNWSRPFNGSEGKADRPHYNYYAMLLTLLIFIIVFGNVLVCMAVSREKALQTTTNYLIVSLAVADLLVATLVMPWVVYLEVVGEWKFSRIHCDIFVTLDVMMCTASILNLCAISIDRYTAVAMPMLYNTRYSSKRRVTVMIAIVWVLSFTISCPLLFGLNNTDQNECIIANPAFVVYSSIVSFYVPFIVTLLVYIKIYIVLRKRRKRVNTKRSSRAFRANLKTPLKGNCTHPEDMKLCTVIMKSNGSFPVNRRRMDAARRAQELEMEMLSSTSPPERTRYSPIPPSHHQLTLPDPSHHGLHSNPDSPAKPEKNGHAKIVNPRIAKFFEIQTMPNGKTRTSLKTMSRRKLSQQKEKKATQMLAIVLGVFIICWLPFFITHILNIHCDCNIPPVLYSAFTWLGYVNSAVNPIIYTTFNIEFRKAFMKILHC

For orientation: Ki means the equilibrium dissociation constant of an inhibitor or competing ligand from its target. On to `O=C1C2C3C=CC(C3)C2C(=O)N1OCCCN1CCN(c2cccc(C(F)(F)F)c2)CC1` (stereo not given), for which the inhibition constant (Ki) was 0.358 µM in assay [1]; 4.51 µM on D(1A) dopamine receptor (read-out: Ki); 0.67 µM on D(2) dopamine receptor (read-out: Ki); 2.68 µM in assay [2]; > 10 µM in assay [3].
The like results for `O=C1C2C3C=CC(C3)C2C(=O)N1OCCN1CCN(c2cccc(C(F)(F)F)c2)CC1` (stereo not given) were, in that order, > 10 µM, > 10 µM, > 10 µM, 4.01 µM and > 10 µM.
In the same order, the values of `COc1ccccc1N1CCN(CCCON2C(=O)C3C4C=CC(C4)C3C2=O)CC1` (stereo not given) are 0.0753 µM, > 10 µM, > 10 µM, > 10 µM and > 10 µM.
Turning to `O=C1C2C3C=CC(C3)C2C(=O)N1OCCN1CCN(c2ccccc2Cl)CC1` (stereo not given), the Ki in assay [1] was 0.747 µM; at D(1A) dopamine receptor (read-out: Ki), > 10 µM; at D(2) dopamine receptor (read-out: Ki), > 10 µM; in assay [2], > 10 µM; in assay [3] it was > 10 µM.
For `O=C1C2C3C=CC(C3)C2C(=O)N1OCCCN1CCN(c2cccc(Cl)c2)CC1` (stereo not given), the Ki is 0.141 µM in assay [1]; > 10 µM on D(1A) dopamine receptor (read-out: Ki); “Not Active” at D(2) dopamine receptor; 0.547 µM in assay [2]; 0.733 µM in assay [3].
With `O=C1C2C3C=CC(C3)C2C(=O)N1OCCCN1CCN(c2ccccc2Cl)CC1` (stereo not given), the Ki is 0.128 µM in assay [1]; “Not Active” at D(1A) dopamine receptor; “Not Active” at D(2) dopamine receptor; 3.9 µM in assay [2]; 0.423 µM in assay [3].
